Assay results from ChEMBL document CHEMBL5316309, “Discovery of BAY-390, a Selective CNS Penetrant Chemical Probe as Transient Receptor Potential Ankyrin 1 (TRPA1) Antagonist” (J Med Chem, 2023).
Converted amounts (≈) assume the structure as drawn. The source made the active and inactive calls.

Legend:
[1] = Lipophilicity, logD of compound; type: physicochemical; settings: octanol/water
[2] = molecular target: Transient receptor potential cation channel subfamily A member 1 (Rattus norvegicus, UniProt Q6RI86); experiment: Antagonist activity at rat TRPA1 channel expressed in CHO-K1 cells tagged with GCaMP6 by measuring calcium flux measured after 10 mins by FLIPR tetra analysis; type: cell-based
[3] = molecular target: T1, Transient receptor potential cation channel subfamily A member 1 (Homo sapiens, UniProt O75762); experiment: Antagonist activity at human wildtype TRPA1 channel expressed in CHO-K1 cells tagged with GCaMP6 by measuring calcium flux measured after […] by FLIPR tetra analysis; type: cell-based
Rattus norvegicus [4] = experiment: Antiallodynic activity against spinal nerve ligation neuropathic pain Sprague-Dawley rat model assessed as paw withdrawal threshold administered at 30 mg/kg, po bid post SNL surgery; type: functional, organism-based; settings: time <= 10.0 day, TDE = time-dependent effect
How it was run: (§1)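 Male Sprague Dawley rats, 100–120 g, had spinal nerve ligation under isoflurane. Oral dosing b.i.d. on days 15–24 post surgery in DMSO/Solutol/water 10/40/50 at 5 mL/kg; gabapentin 30 mg/kg q.d. as control. Von Frey up-and-down thresholds, blinded, on both hind paws at day 11 (baseline) and days 15, 18, 21, 24, 2 h after morning dose. Kruskal–Wallis with Dunn versus vehicle.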

[5] = molecular target: T1, Transient receptor potential cation channel subfamily A member 1; experiment: Antagonist activity at human TRPA1 channel expressed in CHO-K1 cells tagged with GCaMP6 by measuring calcium flux measured after 10 mins by FLIPR tetra analysis; type: cell-based
[6] = Mutagenecity in Salmonella typhimurium by Ames test; type: toxicity; settings: salmonella sp.
Plasma [7] = experiment: Free plasma concentration in cinnamaldehyde induced nocifensive behaviour Sprague-Dawley rat treated with CFA for 24 hrs followed by compound addition at 10 mg/kg, po measured after 4.5 hrs; type: functional
How it was run: (§2)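 Unbound plasma level taken 4.5 h after oral dosing (3, 10, 30 mg/kg), given 24 h after intraplantar CFA in rats.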

Plasma [8] = experiment: Free plasma concentration in cinnamaldehyde induced nocifensive behaviour Sprague-Dawley rat treated with CFA for 24 hrs followed by compound addition at 3 mg/kg, po measured after 4.5 hrs; type: functional; how it was run: as §2
[9] = Metabolic stability in rat blood assessed as clearance; type: ADME, tissue-based
[10] = Permeability form apical to basolateral side in human Caco2 cells; type: ADME, cell-based; settings: caco-2
[11] = Unbound brain concentration in spinal nerve ligation neuropathic pain Sprague-Dawley rat model administered at 30 mg/kg, po bid for 10 days from day 15 to day 24 post SNL surgery measured after 2 to 8 hrs of last dose
Rattus norvegicus [12] = experiment: Antiallodynic activity against spinal nerve ligation neuropathic pain Sprague-Dawley rat model assessed as reversal of mechanical allodynia administered at 90 mg/kg, po bid measured after 6 days post SNL surgery; type: functional, organism-based; settings: time 6.0 day
Rattus norvegicus [13] = experiment: Anti-inflammatory activity in complete Freund's adjuvant induced mechanical hyperalgesia in Sprague-Dawley rat assessed as reduction of mechanical hyperalgesia treated with CFA for 24 hrs followed by compound addition at 10 to 30 mg/kg, po measured after 2 hrs by Dunnett's post hoc test; type: functional, organism-based; settings: dose 10-30 mg/kg
How it was run: (§3)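 Male Sprague Dawley rats, 175–200 g, given intraplantar CFA in one hind paw. Oral dose once 24 h later in 10% DMSO/40% Solutol/50% water. Paw withdrawal threshold to pressure measured blinded on CFA and contralateral paws before CFA, at 24 h (predrug) and 2 and 4 h postdose. Two-way repeated-measures ANOVA, then Dunnett versus vehicle.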

[14] = Fraction unbound in mouse; type: ADME, organism-based; settings: in vivo
Plasma [15] = experiment: Free plasma concentration in cinnamaldehyde induced nocifensive behaviour Sprague-Dawley rat model treated with cinnamaldehyde followed compound addition at 3 to 30 mg/kg, po measured after 1 hr; type: functional; settings: dose 3-30 mg/kg
How it was run: (§4)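 Free plasma level taken 1 h after oral dosing (3, 10, 30 mg/kg) in the rat intraplantar cinnamaldehyde nocifensive model.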

[16] = Efflux ratio of permeability in human Caco2 cells; type: ADME, cell-based; settings: caco-2
[17] = Solubility of the compound in PBS buffer at pH 6.5; type: physicochemical
Plasma [18] = experiment: Free plasma concentration in cinnamaldehyde induced nocifensive behaviour Sprague-Dawley rat treated with CFA for 24 hrs followed by compound addition at 30 mg/kg, po measured after 4.5 hrs; type: functional; how it was run: as §2
Rattus norvegicus [19] = experiment: Anti-inflammatory activity in complete Freund's adjuvant induced mechanical hyperalgesia in Sprague-Dawley rat assessed as reduction of mechanical hyperalgesia treated with CFA for 24 hrs followed by compound addition at 30 mg/kg, po measured after 4 hrs by Dunnett's post hoc test; type: functional, organism-based; how it was run: as §3
Plasma [20] = experiment: Unbound plasma concentration in spinal nerve ligation neuropathic pain Sprague-Dawley rat model administered at 30 mg/kg, po bid for 10 days from day 15 to day 24 post SNL surgery measured after […] of last dose; type: functional; settings: time 242.5 hrs
[21] = Fraction unbound in Sprague-Dawley rat; type: ADME
Rattus norvegicus [22] = experiment: Reversal of complete Freund's adjuvant induced mechanical hyperalgesia in Sprague-Dawley rat assessed as paw withdrawal threshold treated with CFA for 24 hrs followed by compound addition at 3 to 30 mg/kg, po measured after 2 to 4 hrs by Dunnett's post hoc test; type: functional, organism-based; settings: dose 3-30 mg/kg, time 2-4 hrs; how it was run: as §3
Plasma [23] = experiment: Free plasma concentration in cinnamaldehyde induced nocifensive behaviour Sprague-Dawley rat model treated at 3 to 30 mg/kg, po for 1 hr followed by cinnamaldehyde addition; type: functional; settings: dose 3-30 mg/kg; how it was run: as §4
[24] = Fraction unbound in human; type: ADME
Rattus norvegicus [25] = experiment: Protective activity in cinnamaldehyde induced nocifensive behaviour Sprague-Dawley rat model assessed as reduction in paw licking treated with cinnamaldehyde followed compound addition at 3 to 30 mg/kg, po measured after 1 hr measured by Dunnert's post hoc test; type: functional, organism-based; settings: dose 3-30 mg/kg
How it was run: (§5)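 Male Sprague Dawley rats, 175–200 g, dosed orally in 10% DMSO/40% Solutol/50% water 1 h before intraplantar injection of 50 μL cinnamaldehyde at 5 mM. Flinch number and licking duration scored blinded for 5 min. One-way ANOVA with Dunnett versus vehicle.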

Plasma [26] = experiment: Free plasma concentration in cinnamaldehyde induced nocifensive behaviour Sprague-Dawley rat model at 10 mg/kg, po; type: functional; settings: time 1 hrs; how it was run: as §4
[27] = Fraction unbound in guniea pig; type: ADME, Cavia porcellus; settings: guinea pig
Rattus norvegicus [28] = experiment: Antiallodynic activity against spinal nerve ligation neuropathic pain Sprague-Dawley rat model assessed as reversal of mechanical allodynia administered at 30 mg/kg, po bid for 10 days from day 15 to day 24 post SNL surgery; type: functional, organism-based; settings: time <= 10.0 day; how it was run: as §1
[29] = Unbound brain concentration in spinal nerve ligation neuropathic pain Sprague-Dawley rat model administered at 90 mg/kg, po bid for 10 days from day 15 to day 24 post SNL surgery measured after 2 to 8 hrs of last dose
Plasma [30] = experiment: Unbound plasma concentration in spinal nerve ligation neuropathic pain Sprague-Dawley rat model administered at 90 mg/kg, po bid for 10 days from day 15 to day 24 post SNL surgery measured after […] of last dose; type: functional; settings: time 242.5 hrs
[31] = Metabolic stability in rat hepatocytes; type: ADME, cell-based, Hepatocyte
Rattus norvegicus [32] = experiment: Protective activity in cinnamaldehyde induced nocifensive behaviour Sprague-Dawley rat model assessed as reduction in number of flinches treated with cinnamaldehyde followed compound addition at 3 to 30 mg/kg, po measured after 1 hr measured by Dunnert's post hoc test; type: functional, organism-based; settings: dose 3-30 mg/kg; how it was run: as §5

Chain of Transient receptor potential cation channel subfamily A member 1 (Rattus norvegicus, UniProt Q6RI86) (Q6RI86 whole entry): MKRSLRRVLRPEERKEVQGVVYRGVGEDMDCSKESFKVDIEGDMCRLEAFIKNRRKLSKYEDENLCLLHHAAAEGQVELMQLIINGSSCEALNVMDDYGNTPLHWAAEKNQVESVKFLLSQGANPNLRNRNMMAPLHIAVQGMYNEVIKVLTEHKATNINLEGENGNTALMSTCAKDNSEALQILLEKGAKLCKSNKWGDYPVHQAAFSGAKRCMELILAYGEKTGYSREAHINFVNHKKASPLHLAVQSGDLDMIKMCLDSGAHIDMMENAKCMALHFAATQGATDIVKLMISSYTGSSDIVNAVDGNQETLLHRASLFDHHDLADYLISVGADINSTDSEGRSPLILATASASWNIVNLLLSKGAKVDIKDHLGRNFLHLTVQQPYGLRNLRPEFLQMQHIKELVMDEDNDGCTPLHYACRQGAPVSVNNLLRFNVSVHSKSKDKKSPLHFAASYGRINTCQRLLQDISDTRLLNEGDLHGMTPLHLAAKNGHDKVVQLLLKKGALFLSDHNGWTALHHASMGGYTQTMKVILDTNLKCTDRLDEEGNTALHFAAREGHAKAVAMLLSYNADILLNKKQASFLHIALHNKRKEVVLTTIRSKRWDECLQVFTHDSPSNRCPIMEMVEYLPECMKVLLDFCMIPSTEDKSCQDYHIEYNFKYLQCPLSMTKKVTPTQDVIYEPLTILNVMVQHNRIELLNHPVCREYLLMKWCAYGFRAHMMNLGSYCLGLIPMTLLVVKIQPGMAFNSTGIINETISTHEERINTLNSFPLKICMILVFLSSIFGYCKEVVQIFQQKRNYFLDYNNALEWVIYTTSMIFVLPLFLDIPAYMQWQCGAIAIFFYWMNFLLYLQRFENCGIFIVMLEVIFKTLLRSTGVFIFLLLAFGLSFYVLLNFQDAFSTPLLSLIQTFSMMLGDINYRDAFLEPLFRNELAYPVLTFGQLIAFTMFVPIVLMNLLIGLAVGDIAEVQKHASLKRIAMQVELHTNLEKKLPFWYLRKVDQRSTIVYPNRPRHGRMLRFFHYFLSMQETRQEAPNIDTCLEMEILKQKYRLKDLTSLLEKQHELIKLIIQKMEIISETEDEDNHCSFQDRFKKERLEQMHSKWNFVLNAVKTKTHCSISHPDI
T1 sequence (O75762 whole entry): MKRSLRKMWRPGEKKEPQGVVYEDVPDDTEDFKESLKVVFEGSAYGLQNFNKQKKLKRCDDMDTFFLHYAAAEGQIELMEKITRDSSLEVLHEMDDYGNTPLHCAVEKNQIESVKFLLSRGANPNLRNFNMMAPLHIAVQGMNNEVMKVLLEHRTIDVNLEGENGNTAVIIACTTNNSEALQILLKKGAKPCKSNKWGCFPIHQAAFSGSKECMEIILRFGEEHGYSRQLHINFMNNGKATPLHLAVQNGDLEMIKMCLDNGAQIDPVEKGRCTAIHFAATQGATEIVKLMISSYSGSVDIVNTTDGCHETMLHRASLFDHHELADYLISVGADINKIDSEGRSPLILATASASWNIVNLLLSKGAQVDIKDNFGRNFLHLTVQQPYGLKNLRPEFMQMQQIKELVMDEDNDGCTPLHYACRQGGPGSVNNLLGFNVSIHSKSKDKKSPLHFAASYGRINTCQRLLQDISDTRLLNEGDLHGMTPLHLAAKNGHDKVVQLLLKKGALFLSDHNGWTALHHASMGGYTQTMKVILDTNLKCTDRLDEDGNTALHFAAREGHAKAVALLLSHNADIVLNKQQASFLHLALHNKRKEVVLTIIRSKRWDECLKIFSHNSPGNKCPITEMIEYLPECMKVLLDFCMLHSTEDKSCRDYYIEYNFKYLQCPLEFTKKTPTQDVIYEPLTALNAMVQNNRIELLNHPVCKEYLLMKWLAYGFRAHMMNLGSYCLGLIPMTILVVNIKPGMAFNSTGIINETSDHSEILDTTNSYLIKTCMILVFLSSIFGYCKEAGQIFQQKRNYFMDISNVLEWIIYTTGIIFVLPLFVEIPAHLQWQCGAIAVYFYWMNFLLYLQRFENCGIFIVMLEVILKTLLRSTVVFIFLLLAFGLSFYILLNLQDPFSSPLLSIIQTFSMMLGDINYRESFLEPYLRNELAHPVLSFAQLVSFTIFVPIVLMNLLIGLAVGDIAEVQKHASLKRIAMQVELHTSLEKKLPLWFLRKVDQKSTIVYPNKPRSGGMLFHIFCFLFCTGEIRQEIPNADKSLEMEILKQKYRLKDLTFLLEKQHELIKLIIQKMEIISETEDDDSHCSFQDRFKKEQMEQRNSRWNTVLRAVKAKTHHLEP

## O[C@]1(C(F)(F)F)CCCC[C@H]1Cc1csc(Cl)c1
[1]
  logD: 4.3
[2]
  IC50: 0.13 µM

## O[C@@]1(C(F)(F)F)CCCC[C@@H]1Cc1ccc(F)cc1
[1]
  logD: 3.8

## C[C@@H](C(=O)Nc1ccnc(-c2cnc(N3CCC[C@H]3C(F)(F)F)nc2)n1)n1cnc2c1c(=O)n(C)c(=O)n2C
[3]
  IC50: 0.064 µM

## O[C@]1(C(F)(F)F)CCCC[C@H]1Oc1ccc(F)cc1
[1]
  logD: 3.5
[2]
  IC50: 0.12 µM

## O[C@]1(C(F)(F)F)CCCC[C@H]1Cc1ccc(Cl)nc1
[1]
  logD: 3
[2]
  IC50: 2.4 µM

## O[C@]1(C(F)(F)F)CCCC[C@H]1Cc1ncc(Cl)s1
[2]
  IC50: 1.2 µM

## NCC1(CC(=O)O)CCCCC1
Rattus norvegicus [4]
  Activity: Tde

## CC1(C)CCCC(O)(C(F)(F)F)C1Cc1cccc(C#N)c1 (mixture of isomers)
[5]
  IC50: 5.55 µM
[2]
  IC50: 13 µM

## CC1(C)CCCC(O)(C(F)(F)F)C1Cc1cccc(F)c1 (mixture of isomers)
[5]
  IC50: 0.75 µM
[2]
  IC50: 3.8 µM

## Cc1ccc(CC2C(C)(C)CCCC2(O)C(F)(F)F)cc1 (mixture of isomers)
[5]
  IC50: 1.27 µM
[2]
  IC50: > 12.5 µM

## CC1(C)CCCC(O)(C(F)(F)F)C1Cc1ccc(Cl)cc1 (mixture of isomers)
[5]
  IC50: 0.34 µM
[2]
  IC50: 11.5 µM

## CC1(C)CCCC(O)(C(F)(F)F)C1Cc1ccc(C#N)cc1 (mixture of isomers)
[5]
  IC50: 0.39 µM
[2]
  IC50: 7.57 µM

## CC1(C)CCCC(O)(C(F)(F)F)C1Cc1ccc(F)cc1F (mixture of isomers)
[5]
  IC50: 1 µM
[2]
  IC50: > 10 µM

## COc1ccc(CC2C(C)(C)CCCC2(O)C(F)(F)F)cc1 (mixture of isomers)
[5]
  IC50: > 12.5 µM
[2]
  IC50: > 12.5 µM

## COCCN(c1ccc(F)cc1)[C@@H]1CCCC[C@]1(O)C(F)(F)F (racemic)
[1]
  logD: 3.8
[2]
  IC50: 3.8 µM

## O[C@]1(C(F)(F)F)CCCC[C@H]1Nc1ccccc1 (racemic)
[2]
  IC50: 2.3 µM

## N#Cc1ccc(NC2CCCCC2(O)C(F)(F)F)cc1C(F)(F)F (racemic)
[6]
  Activity: Non-Toxic
[5]
  IC50: 19 µM
[2]
  IC50: > 25 µM

## OC(F)(F)[C@@]1(O)CCCC[C@H]1Cc1c[nH]c2ccccc12 (racemic)
[1]
  logD: 3.3

## O[C@]1(C(F)(F)F)CCCC[C@H]1Nc1ccc(F)cc1 [BAY-390]
Plasma [7]
  Cp(f): 10 nM
[1]
  logD: 3
Plasma [8]
  Cp(f): 7 nM
[9]
  CL: 40 mL/min/kg
[10]
  permeability: 29.3 ×10⁻⁶ cm/s
[11]
  unbound brain concentration: 33 nM
Rattus norvegicus [12]
  Activity: Active
Rattus norvegicus [13]
  Activity: Active
[14]
  fraction unbound: 0.081
Plasma [15]
  Cp(f): 10 nM
[16]
  Ratio: 0.6
[17]
  solubility: 56 µg/mL (≈ 202 µM)
Plasma [18]
  Cp(f): 103 nM
Rattus norvegicus [19]
  Activity: Active
[3]
  IC50: 0.035 µM
Plasma [20]
  Cp(f): 115 nM
[21]
  fraction unbound: 0.06
[6]
  Activity: Non-Toxic
Rattus norvegicus [22]
  Activity: Active
Plasma [23]
  Cp(f): 115 nM
[24]
  fraction unbound: 0.12
Rattus norvegicus [25]
  Activity: Active
Plasma [26]
  Cp(f): 35 nM
[27]
  fraction unbound: 0.097
Rattus norvegicus [28]
  Activity: inactive
[29]
  unbound brain concentration: 61 nM
Plasma [30]
  Cp(f): 201 nM
[31]
  Stability: Stable
Rattus norvegicus [32]
  Activity: Active

## COc1cc(N[C@@H]2CCCC[C@]2(O)C(F)(F)F)ccc1F [BAY-9897]
[6]
  Activity: Non-Toxic
[5]
  IC50: > 25 µM
[2]
  IC50: > 25 µM
